Reference: ChEMBL document CHEMBL3585335, “Isolation and Synthetic Diversification of Jadomycin 4-Amino-l-phenylalanine” (J Nat Prod, 2015)
Active and inactive are the calls of the source.

Key:
A549 = experiment: Cytotoxicity against human A549 cells assessed as cell growth at 1 x 10^-5 M; assay type: functional, cell-based
Method in brief: (§1)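 Run by the NCI Developmental Therapeutics Program (DTP) as its one-dose screen across the 60 human tumour cell line panel.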

NCI-H322M = experiment: Cytotoxicity against human NCI-H322M cells assessed as cell growth at 1 x 10^-5 M; assay type: functional, cell-based; method in brief: as §1
NCI-H23 = experiment: Cytotoxicity against human NCI-H23 cells assessed as cell growth at 1 x 10^-5 M; assay type: functional, cell-based; method in brief: as §1
HOP-62 = experiment: Cytotoxicity against human HOP62 cells assessed as cell growth at 1 x 10^-5 M; assay type: functional, cell-based; method in brief: as §1
K562 = experiment: Cytotoxicity against human K562 cells assessed as cell growth at 1 x 10^-5 M; assay type: functional, cell-based; method in brief: as §1
T47D = experiment: Cytotoxicity against human T47D cells assessed as cell growth at 1 x 10^-5 M; assay type: functional, cell-based
Method in brief: (§2)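 Tested by the NCI Developmental Therapeutics Program in its one-dose screen across the 60 human tumour cell line panel.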

SNB-75 = experiment: Cytotoxicity against human SNB75 cells assessed as cell growth at 1 x 10^-5 M; assay type: functional, cell-based; method in brief: as §1
OVCAR-3 = experiment: Cytotoxicity against human OVCAR3 cells assessed as cell growth at 1 x 10^-5 M; assay type: functional, cell-based; method in brief: as §1
Malme-3M = experiment: Cytotoxicity against human MALME-3M cells assessed as cell growth at 1 x 10^-5 M; assay type: functional, cell-based; method in brief: as §1
Escherichia coli [1] = experiment: Effect on photodynamic inactivation in Escherichia coli pUC19 DNA assessed as photo-mediated DNA cleavage at 10 to 100 uM by ethidium bromide gel-electrophoresis analysis
MDA-MB-435 = experiment: Cytotoxicity against human MDA-MB-435 cells assessed as cell growth at 1 x 10^-5 M; assay type: functional, cell-based; method in brief: as §1
Escherichia coli [2] = experiment: Effect on Copper-mediated Escherichia coli pUC19 DNA cleavage at 100 uM by gel-electrophoresis analysis
SK-MEL-5 = experiment: Cytotoxicity against human SK-MEL-5 cells assessed as cell growth at 1 x 10^-5 M; assay type: functional, cell-based; method in brief: as §1
HOP-92 = experiment: Cytotoxicity against human HOP92 cells assessed as cell growth at 1 x 10^-5 M; assay type: functional, cell-based; method in brief: as §1
MDA-MB-231 = experiment: Cytotoxicity against human MDA-MB-231 cells assessed as cell growth at 1 x 10^-5 M; assay type: functional, cell-based; method in brief: as §1
UACC-62 = experiment: Cytotoxicity against human UACC62 cells assessed as cell growth at 1 x 10^-5 M; assay type: functional, cell-based; method in brief: as §2
TK-10 = experiment: Cytotoxicity against human TK10 cells assessed as cell growth at 1 x 10^-5 M; assay type: functional, cell-based; method in brief: as §2
SR = experiment: Cytotoxicity against human SR cells assessed as cell growth at 1 x 10^-5 M; assay type: functional, cell-based; method in brief: as §1
NCI/ADR-RES = experiment: Cytotoxicity against human NCI-ADR-RES cells assessed as cell growth at 1 x 10^-5 M; assay type: functional, cell-based; method in brief: as §1
MCF7 = experiment: Cytotoxicity against human MCF7 cells assessed as cell growth at 1 x 10^-5 M; assay type: functional, cell-based; method in brief: as §1
Hs-578T = experiment: Cytotoxicity against human Hs578T cells assessed as cell growth at 1 x 10^-5 M; assay type: functional, cell-based; method in brief: as §1
HL-60(TB) = experiment: Cytotoxicity against human HL-60(TB) cells assessed as cell growth at 1 x 10^-5 M; assay type: functional, cell-based
Method in brief: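 Run by the NCI Developmental Therapeutics Program (DTP) within its 60 human tumour cell line one-dose screen.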

LOX IMVI = experiment: Cytotoxicity against human LOXIMVI cells assessed as cell growth at 1 x 10^-5 M; assay type: functional, cell-based; method in brief: as §1
SK-MEL-2 = experiment: Cytotoxicity against human SK-MEL-2 cells assessed as cell growth at 1 x 10^-5 M; assay type: functional, cell-based; method in brief: as §1
HCC 2998 = experiment: Cytotoxicity against human HCC2998 cells assessed as cell growth at 1 x 10^-5 M; assay type: functional, cell-based; method in brief: as §1
SW-620 = experiment: Cytotoxicity against human SW620 cells assessed as cell growth at 1 x 10^-5 M; assay type: functional, cell-based; method in brief: as §2
HCT-15 = experiment: Cytotoxicity against human HCT15 cells assessed as cell growth at 1 x 10^-5 M; assay type: functional, cell-based; method in brief: as §1
OVCAR-4 = experiment: Cytotoxicity against human OVCAR4 cells assessed as cell growth at 1 x 10^-5 M; assay type: functional, cell-based; method in brief: as §1
CCRF-CEM = experiment: Cytotoxicity against human CCRF-CEM cells assessed as cell growth at 1 x 10^-5 M; assay type: functional, cell-based; method in brief: as §1
SNB-19 = experiment: Cytotoxicity against human SNB19 cells assessed as cell growth at 1 x 10^-5 M; assay type: functional, cell-based; method in brief: as §1
SK-MEL-28 = experiment: Cytotoxicity against human SK-MEL-28 cells assessed as cell growth at 1 x 10^-5 M; assay type: functional, cell-based; method in brief: as §1
UACC-257 = experiment: Cytotoxicity against human UACC257 cells assessed as cell growth at 1 x 10^-5 M; assay type: functional, cell-based; method in brief: as §2
OVCAR-5 = experiment: Cytotoxicity against human OVCAR5 cells assessed as cell growth at 1 x 10^-5 M; assay type: functional, cell-based; method in brief: as §1
SF-268 = experiment: Cytotoxicity against human SF268 cells assessed as cell growth at 1 x 10^-5 M; assay type: functional, cell-based; method in brief: as §1
IGROV-1 = experiment: Cytotoxicity against human IGROV1 cells assessed as cell growth at 1 x 10^-5 M; assay type: functional, cell-based; method in brief: as §1
BT-549 = experiment: Cytotoxicity against human BT549 cells assessed as cell growth at 1 x 10^-5 M; assay type: functional, cell-based; method in brief: as §1
HCT-116 = experiment: Cytotoxicity against human HCT116 cells assessed as cell growth at 1 x 10^-5 M; assay type: functional, cell-based; method in brief: as §1
KM12 = experiment: Cytotoxicity against human KM12 cells assessed as cell growth at 1 x 10^-5 M; assay type: functional, cell-based; method in brief: as §1
UO-31 = experiment: Cytotoxicity against human UO31 cells assessed as cell growth at 1 x 10^-5 M; assay type: functional, cell-based; method in brief: as §2
SN12C = experiment: Cytotoxicity against human SN12C cells assessed as cell growth at 1 x 10^-5 M; assay type: functional, cell-based; method in brief: as §1
HT-29 = experiment: Cytotoxicity against human HT-29 cells assessed as cell growth at 1 x 10^-5 M; assay type: functional, cell-based; method in brief: as §1
DU-145 = experiment: Cytotoxicity against human DU145 cells assessed as cell growth at 1 x 10^-5 M; assay type: functional, cell-based; method in brief: as §1
SF-539 = experiment: Cytotoxicity against human SF539 cells assessed as cell growth at 1 x 10^-5 M; assay type: functional, cell-based; method in brief: as §1
SF-295 = experiment: Cytotoxicity against human SF295 cells assessed as cell growth at 1 x 10^-5 M; assay type: functional, cell-based; method in brief: as §1
CAKI-1 = experiment: Cytotoxicity against human Caki1 cells assessed as cell growth at 1 x 10^-5 M; assay type: functional, cell-based; method in brief: as §1
OVCAR-8 = experiment: Cytotoxicity against human OVCAR8 cells assessed as cell growth at 1 x 10^-5 M; assay type: functional, cell-based; method in brief: as §1
ACHN = experiment: Cytotoxicity against human ACHN cells assessed as cell growth at 1 x 10^-5 M; assay type: functional, cell-based; method in brief: as §1
A498 = experiment: Cytotoxicity against human A498 cells assessed as cell growth at 1 x 10^-5 M; assay type: functional, cell-based; method in brief: as §1
NCI-H522 = experiment: Cytotoxicity against human NCI-H522 cells assessed as cell growth at 1 x 10^-5 M; assay type: functional, cell-based; method in brief: as §1
786-0 = experiment: Cytotoxicity against human 786-0 cells assessed as cell growth at 1 x 10^-5 M; assay type: functional, cell-based; method in brief: as §1
COLO 205 = experiment: Cytotoxicity against human COLO205 cells assessed as cell growth at 1 x 10^-5 M; assay type: functional, cell-based; method in brief: as §1
NCI-H460 = experiment: Cytotoxicity against human NCI-H460 cells assessed as cell growth at 1 x 10^-5 M; assay type: functional, cell-based; method in brief: as §1
MOLT-4 = experiment: Cytotoxicity against human MOLT4 cells assessed as cell growth at 1 x 10^-5 M; assay type: functional, cell-based; method in brief: as §1
SK-OV-3 = experiment: Cytotoxicity against human SKOV3 cells assessed as cell growth at 1 x 10^-5 M; assay type: functional, cell-based; method in brief: as §1
RXF 393 = experiment: Cytotoxicity against human RXF393 cells assessed as cell growth at 1 x 10^-5 M; assay type: functional, cell-based; method in brief: as §1
Escherichia coli [3] = experiment: Effect on Copper-mediated Escherichia coli pBR322 DNA cleavage at 100 uM by gel-electrophoresis analysis
M14 = experiment: Cytotoxicity against human M14 cells assessed as cell growth at 1 x 10^-5 M; assay type: functional, cell-based; method in brief: as §1
MDA-MB-468 = experiment: Cytotoxicity against human MDA-MB-468 cells assessed as cell growth at 1 x 10^-5 M; assay type: functional, cell-based; method in brief: as §1
PC-3 = experiment: Cytotoxicity against human PC3 cells assessed as cell growth at 1 x 10^-5 M; assay type: functional, cell-based; method in brief: as §1
U-251 = experiment: Cytotoxicity against human U251 cells assessed as cell growth at 1 x 10^-5 M; assay type: functional, cell-based; method in brief: as §2
NCI-H226 = experiment: Cytotoxicity against human NCI-H226 cells assessed as cell growth at 1 x 10^-5 M; assay type: functional, cell-based; method in brief: as §1

Cc1cc(O)c2c(c1)C1OC(=O)[C@H](Cc3ccc(NC(=O)COc4ccccc4)cc3)N1C1=C2C(=O)c2cccc(O[C@H]3C[C@@H](O)[C@@H](O)[C@H](C)O3)c2C1=O (stereo partly specified)
inactive: growth inhibition (GI) (A549) | growth inhibition (GI) (NCI-H322M) | growth inhibition (GI) (NCI-H23) | growth inhibition (GI) (HOP-62) | growth inhibition (GI) (K562) | growth inhibition (GI) (T47D) | growth inhibition (GI) (SNB-75) | growth inhibition (GI) (OVCAR-3) | growth inhibition (GI) (Malme-3M) | Activity (Escherichia coli [1]) | growth inhibition (GI) (MDA-MB-435) | Activity (Escherichia coli [2]) | growth inhibition (GI) (SK-MEL-5) | growth inhibition (GI) (HOP-92) | growth inhibition (GI) (MDA-MB-231) | growth inhibition (GI) (UACC-62) | growth inhibition (GI) (TK-10) | growth inhibition (GI) (SR) | growth inhibition (GI) (NCI/ADR-RES) | growth inhibition (GI) (MCF7) | growth inhibition (GI) (Hs-578T) | growth inhibition (GI) (HL-60(TB)) | growth inhibition (GI) (LOX IMVI) | growth inhibition (GI) (SK-MEL-2) | growth inhibition (GI) (HCC 2998) | growth inhibition (GI) (SW-620) | growth inhibition (GI) (HCT-15) | growth inhibition (GI) (OVCAR-4) | growth inhibition (GI) (CCRF-CEM) | growth inhibition (GI) (SNB-19) | growth inhibition (GI) (SK-MEL-28) | growth inhibition (GI) (UACC-257) | growth inhibition (GI) (OVCAR-5) | growth inhibition (GI) (SF-268) | growth inhibition (GI) (IGROV-1) | growth inhibition (GI) (BT-549) | growth inhibition (GI) (HCT-116) | growth inhibition (GI) (KM12) | growth inhibition (GI) (UO-31) | growth inhibition (GI) (SN12C) | growth inhibition (GI) (HT-29) | growth inhibition (GI) (DU-145) | growth inhibition (GI) (SF-539) | growth inhibition (GI) (SF-295) | growth inhibition (GI) (CAKI-1) | growth inhibition (GI) (OVCAR-8) | growth inhibition (GI) (ACHN) | growth inhibition (GI) (A498) | growth inhibition (GI) (NCI-H522) | growth inhibition (GI) (786-0) | growth inhibition (GI) (COLO 205) | growth inhibition (GI) (NCI-H460) | growth inhibition (GI) (MOLT-4) | growth inhibition (GI) (SK-OV-3) | growth inhibition (GI) (RXF 393) | Activity (Escherichia coli [3]) | growth inhibition (GI) (M14) | growth inhibition (GI) (MDA-MB-468) | growth inhibition (GI) (PC-3) | growth inhibition (GI) (U-251) | growth inhibition (GI) (NCI-H226)
